Data published in PMC4372064 (ACS Chemical Neuroscience, 2014).
“Also recorded” adds a separate entry of the source. Read-outs that look alike come from different tables or passages of the source.

Legend:
[1] = test system: rats (tibial-nerve injury model); experiment: Tibial-nerve injury; type: in vivo, rat
[2] = target: T1, sodium channels in CAD cells (Mus musculus, UniProt Q62205); conditions: cited from earlier work
[3] = test system: voltage-gated sodium channels in rat embryonic cortical neurons; experiment: Whole-cell patch clamp, inactivation protocol, rat embryonic cortical neurons; type: cell-based; conditions: 10 μM
[4] = test system: mice (6 Hz psychomotor seizure model); conditions: ip, 32 mA, [time of peak effect, h], (95% CI); cited from earlier work
[5] = test system: rat (behavioral toxicity); conditions: po, h]; cited from earlier work
[6] = test system: voltage-gated sodium channels in rat embryonic cortical neurons; type: cell-based; conditions: 10 μM
[7] = test system: voltage-gated sodium channels in rat embryonic cortical neurons; experiment: Whole-cell patch clamp, steady-state activation, rat embryonic cortical neurons; type: cell-based; conditions: 10 μM
rat (MES seizure model) = conditions: po, (95% CI), cited from earlier work
[8] = test system: mice (formalin pain model); conditions: 8 mg/kg; cited from earlier work
[9] = test system: Na+ currents in CAD cells; conditions: 100 μM; cited from earlier work
mice (MES seizure model) = conditions: ip, (95% CI), cited from earlier work
[10] = target: T1, sodium channels in CAD cells; experiment: Whole-cell patch clamp, steady-state fast inactivation, CAD cells; type: cell-based
Procedure, shortened: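 CAD cells were recorded by whole-cell clamp at room temperature, with 3 s between pulses. Steady-state fast inactivation was induced by a previously described protocol. Test compound was applied at 10 μM (10–200 μM for one compound) versus 0.1% DMSO control. Each recording was fitted to a Boltzmann function to give V1/2 and slope k, which were averaged (mean ±SEM). Cells numbered 3–7 per condition, compared by Student's t test or one-way ANOVA.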

[11] = test system: Na+ currents in CAD cells; experiment: Whole-cell patch clamp, frequency; type: cell-based, mouse; conditions: 100 μM
Procedure, shortened: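 Whole-cell voltage clamp was done at room temperature on CAD cells (Ham's F12/DMEM, 10% FBS, 1% pen/strep, 37 °C, 5% CO2, passaged 1:5 every 3–5 days). Criteria were access resistance <3 MΩ and −P/4 leak subtraction. Cells were held at −80 mV and given 20 ms pulses to −10 mV at 10 Hz. Peak currents were compared with the first pulse against 0.1% DMSO control, with test compound at 10 or 100 μM.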

scMet seizure model = conditions: cited from earlier work

T1 sequence (Q62205 whole entry): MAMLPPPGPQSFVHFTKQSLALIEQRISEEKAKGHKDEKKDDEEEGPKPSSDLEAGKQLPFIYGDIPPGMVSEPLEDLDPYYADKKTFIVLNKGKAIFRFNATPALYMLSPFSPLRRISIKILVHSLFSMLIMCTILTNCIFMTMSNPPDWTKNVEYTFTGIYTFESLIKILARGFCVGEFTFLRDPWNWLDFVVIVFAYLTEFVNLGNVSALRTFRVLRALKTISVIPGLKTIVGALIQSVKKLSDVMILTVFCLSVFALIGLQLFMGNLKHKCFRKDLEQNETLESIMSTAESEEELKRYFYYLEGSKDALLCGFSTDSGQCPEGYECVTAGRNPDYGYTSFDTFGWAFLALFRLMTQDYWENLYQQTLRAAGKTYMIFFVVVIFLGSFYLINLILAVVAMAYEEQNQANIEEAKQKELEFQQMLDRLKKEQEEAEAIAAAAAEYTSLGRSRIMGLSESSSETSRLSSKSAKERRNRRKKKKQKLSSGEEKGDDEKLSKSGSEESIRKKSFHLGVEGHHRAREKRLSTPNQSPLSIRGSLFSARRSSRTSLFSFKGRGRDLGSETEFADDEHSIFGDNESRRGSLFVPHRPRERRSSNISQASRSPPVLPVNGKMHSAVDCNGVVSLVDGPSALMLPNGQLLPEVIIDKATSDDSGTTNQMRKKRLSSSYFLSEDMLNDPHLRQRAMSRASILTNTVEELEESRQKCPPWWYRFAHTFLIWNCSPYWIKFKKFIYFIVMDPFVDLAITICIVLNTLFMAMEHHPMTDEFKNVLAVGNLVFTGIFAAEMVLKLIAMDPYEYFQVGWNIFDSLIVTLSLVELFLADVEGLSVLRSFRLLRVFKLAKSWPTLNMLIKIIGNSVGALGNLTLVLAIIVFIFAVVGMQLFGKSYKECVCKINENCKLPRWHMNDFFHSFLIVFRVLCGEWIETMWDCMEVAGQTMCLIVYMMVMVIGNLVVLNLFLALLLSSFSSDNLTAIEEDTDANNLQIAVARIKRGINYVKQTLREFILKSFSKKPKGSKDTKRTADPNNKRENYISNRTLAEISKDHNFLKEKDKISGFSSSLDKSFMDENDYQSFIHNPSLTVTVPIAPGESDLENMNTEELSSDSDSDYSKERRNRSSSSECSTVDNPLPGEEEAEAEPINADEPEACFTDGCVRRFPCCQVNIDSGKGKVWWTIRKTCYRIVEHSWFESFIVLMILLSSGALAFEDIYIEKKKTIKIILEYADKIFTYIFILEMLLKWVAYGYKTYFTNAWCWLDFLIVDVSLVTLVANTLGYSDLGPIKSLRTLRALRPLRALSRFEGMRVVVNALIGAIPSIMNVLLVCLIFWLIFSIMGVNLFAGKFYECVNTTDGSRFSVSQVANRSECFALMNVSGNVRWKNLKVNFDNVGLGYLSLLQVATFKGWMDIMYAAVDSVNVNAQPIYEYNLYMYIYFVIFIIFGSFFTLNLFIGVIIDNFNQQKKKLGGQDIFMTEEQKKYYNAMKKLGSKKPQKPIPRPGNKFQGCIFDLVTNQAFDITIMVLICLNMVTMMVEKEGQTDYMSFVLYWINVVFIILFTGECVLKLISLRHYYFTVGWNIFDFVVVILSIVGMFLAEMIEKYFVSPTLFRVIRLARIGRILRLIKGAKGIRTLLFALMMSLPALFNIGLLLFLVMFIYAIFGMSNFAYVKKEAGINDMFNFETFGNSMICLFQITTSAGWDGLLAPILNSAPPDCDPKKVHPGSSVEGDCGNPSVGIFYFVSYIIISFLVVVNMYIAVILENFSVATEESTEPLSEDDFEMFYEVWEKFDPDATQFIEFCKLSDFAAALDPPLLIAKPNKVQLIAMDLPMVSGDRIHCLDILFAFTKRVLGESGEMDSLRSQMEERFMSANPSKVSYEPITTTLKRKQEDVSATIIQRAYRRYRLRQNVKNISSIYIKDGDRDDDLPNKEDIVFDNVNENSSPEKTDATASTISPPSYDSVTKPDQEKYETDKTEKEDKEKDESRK

## NC(=O)N1c2ccccc2C=Cc2ccccc21 [carbamazepine]
[1]; TNI, 65 mg/kg, ip
  effect on tactile hypersensitivity (in words): ineffective

## COC[C@@H](NC(C)=O)C(=O)NCc1ccccc1 [(R)-2, (R)-N-benzyl 2-N-acetamido-3-methoxypropionamide]
[2]
  effect on sodium channel fast inactivation: did not
[3]
  effect on sodium channel inactivation (in words): neither parent compound affected inactivation
[4]
  6 Hz ED50: 10 mg/kg
[5]
  Tox, TD50 (behavioral toxicity): >500 [0.5] mg/kg
[6]
  effect on steady-state fast inactivation (in words): neither (R)-2 nor (S)-3 affected fast inactivation
[1]; TNI day 14, 10 mg/kg ip, 1 h after administration
  reversal of tactile hypersensitivity (% of preinjury values): ~72%
[7]
  effect on steady-state activation of VGSCs (in words): neither 10 μM (R)-2 nor 10 μM (S)-3 affected the steady-state activation
Rat (MES seizure model); [time of peak effect, h]
  MES, ED50: 3.9 mg/kg
[8]
  activity in the second (inflammation) phase of the formalin model: effective
[9]
  reduction of Na+ currents, frequency (use)-dependence: ~8.8%

## O=C1NC(=O)C(c2ccccc2)(c2ccccc2)N1 [phenytoin]
Mice (MES seizure model); [time of peak effect, h]
  MES, ED50: 9.5 mg/kg
Rat (MES seizure model); [time of peak effect, h]
  MES, ED50: 30 mg/kg

## C[C@H](NCc1ccc(OCc2cccc(F)c2)cc1)C(N)=O [(S)-3, (S)-2-(4′-((3″-fluoro)benzyloxy)benzyl)aminopropionamide]
Mice (MES seizure model)
  MES, ED50: 4.1 (3.0–5.5) mg/kg
[3]
  effect on sodium channel inactivation (in words): neither parent compound affected inactivation
[10]
  effect on VGSC fast inactivation: promoted fast inactivation of VGSCs
[10]; 200 μM
  hyperpolarizing shift in V1/2 of fast inactivation vs control (maximum): ~21.6 mV
[11]
  inhibition of Na+ current, frequency (use)-dependence: ~13%
[6]
  effect on steady-state fast inactivation (in words): neither (R)-2 nor (S)-3 affected fast inactivation
[1]; TNI day 14, single ip administration, 10 mg/kg
  effect on mechanical/tactile hypersensitivity (in words): no effect; also recorded: without effect
scMet seizure model
  scMet ED50: 27 mg/kg
[7]
  effect on steady-state activation of VGSCs (in words): neither 10 μM (R)-2 nor 10 μM (S)-3 affected the steady-state activation
Rat (MES seizure model)
  MES, ED50: 12 (10–14) mg/kg
